{"data": "Measured values from different studies", "target": "Serine/threonine-protein kinase ULK1 (ULK1, Homo sapiens, UniProt O75385)", "Sequence (O75385 1-1050, as in one of the studies)": "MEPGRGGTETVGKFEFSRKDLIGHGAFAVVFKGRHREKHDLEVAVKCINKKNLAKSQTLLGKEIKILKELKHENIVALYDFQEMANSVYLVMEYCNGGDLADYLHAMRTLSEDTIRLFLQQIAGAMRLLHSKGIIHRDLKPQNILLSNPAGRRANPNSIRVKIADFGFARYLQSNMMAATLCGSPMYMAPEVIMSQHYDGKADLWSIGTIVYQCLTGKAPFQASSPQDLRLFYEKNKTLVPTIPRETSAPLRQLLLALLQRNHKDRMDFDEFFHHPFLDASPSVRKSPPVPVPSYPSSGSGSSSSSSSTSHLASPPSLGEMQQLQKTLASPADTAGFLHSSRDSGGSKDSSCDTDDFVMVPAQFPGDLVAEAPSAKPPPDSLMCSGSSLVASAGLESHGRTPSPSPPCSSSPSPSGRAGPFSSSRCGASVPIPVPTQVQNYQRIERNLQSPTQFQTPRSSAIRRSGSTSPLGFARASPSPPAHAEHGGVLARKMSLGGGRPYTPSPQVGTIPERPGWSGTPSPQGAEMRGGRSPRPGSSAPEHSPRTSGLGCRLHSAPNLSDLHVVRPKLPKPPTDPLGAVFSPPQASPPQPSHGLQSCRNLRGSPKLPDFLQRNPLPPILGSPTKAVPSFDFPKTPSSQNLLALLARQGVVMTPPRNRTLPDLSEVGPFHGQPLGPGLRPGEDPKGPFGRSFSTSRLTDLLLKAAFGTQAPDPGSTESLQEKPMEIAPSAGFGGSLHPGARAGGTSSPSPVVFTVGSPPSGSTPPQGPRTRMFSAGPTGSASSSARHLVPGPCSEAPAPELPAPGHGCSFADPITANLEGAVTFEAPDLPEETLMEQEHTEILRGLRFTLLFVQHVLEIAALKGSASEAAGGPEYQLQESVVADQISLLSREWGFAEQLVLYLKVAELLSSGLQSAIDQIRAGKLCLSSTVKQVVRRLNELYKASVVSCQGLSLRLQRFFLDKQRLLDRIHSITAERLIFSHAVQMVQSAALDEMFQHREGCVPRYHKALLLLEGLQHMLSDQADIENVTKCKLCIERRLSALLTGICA", "note": "Compare with care: the assays were run in different laboratories."}
{"Compound": "CO[C@@H]1[C@H](N(C)C(=O)c2ccccc2)C[C@H]2O[C@]1(C)n1c3ccccc3c3c4c(c5c6ccccc6n2c5c31)C(=O)NC4", "test": "enzyme activity, inhibitor", "setting": "1 µM", "endpoint": "inhibition", "result": "7%"}
{"Compound": "Cc1cc(S(=O)(=O)N[C@H]2CC[C@H](CN3CCN(c4ccc(C5CCC(=O)NC5=O)cc4F)CC3)CC2)ccc1Nc1ncc(C(F)(F)F)c(N2CCC[C@](C)(O)C2)n1 (stereo partly drawn)", "test": "binding, competition with immobilised ligand", "setting": "1 µM", "endpoint": "remaining binding", "result": "5.7%"}
{"Compound": "COc1ccc2oc(-c3ccc4nc(N)oc4c3)c/c(=N\\c3ccccc3NC(=O)CCN)c2c1", "test": "binding", "setting": "1 µM", "endpoint": "remaining binding", "result": "99%"}
{"Compound": "CCCCC(=O)Nc1ccc(-c2ccc3ncn(CCC)c(=O)c3c2)cn1", "test": "binding, competition with immobilised ligand", "setting": "0.5 µM", "endpoint": "remaining binding", "result": "94%"}
{"Compound": "C[C@]1(O)CCCN(c2nc(Nc3ccc(S(=O)(=O)N[C@H]4CC[C@H](CN5CCN(c6ccc(C7CCC(=O)NC7=O)cc6F)CC5)CC4)cc3F)ncc2C(F)(F)F)C1 (stereo partly drawn)", "test": "binding, competition with immobilised ligand", "setting": "1 µM", "endpoint": "remaining binding", "result": "49%"}
{"Compound": "COc1ccc2[nH]c3c4[nH]c5ccc(OC)cc5c4c4c(c3c2c1)C(=O)NC4=O", "test": "binding", "setting": "1 µM", "endpoint": "remaining binding", "result": "100%"}
{"Compound": "C=CC(=O)N1CCC([C@@H]2CCNc3c(C(N)=O)c(-c4ccc(Oc5ccccc5)cc4)nn32)CC1", "test": "enzyme activity, inhibitor", "setting": "1 µM", "endpoint": "inhibition", "result": "0%"}
{"Compound": "C[C@H]1CC[C@H](n2c3cnccc3c3cnc(Nc4ccc5c(n4)CCN(C(=O)CO)C5)nc32)CC1", "test": "cell-free assay", "setting": "1 µM", "endpoint": "remaining signal", "result": "94%"}
{"Compound": "C1=C/COCc2cc(ccc2OCCN2CCCC2)Nc2nccc(n2)-c2cccc(c2)COC/1", "test": "cell-free assay", "setting": "0.1 µM", "endpoint": "remaining signal", "result": "90%"}
